The record followed here is ChEMBL document CHEMBL1649302, “New small-molecule inhibitor class targeting human immunodeficiency virus type 1 virion maturation” (Antimicrob Agents Chemother, 2009).

The source made the active and inactive calls. The rule behind the calls is not given here.

As usually defined, the EC50 is the concentration that produces a half-maximal response. In general, CC50 refers to the concentration giving 50% cytotoxicity. Low values mean harm at low concentration, high ones better tolerance by the cells.

Data set [1] has as its system Human immunodeficiency virus 1. Briefly: Antiviral activity against HIV1 NL4-3 infected in human MT2 cells assessed as protection against virus-induced cytopathogenicity after 6 days by XTT assay. In kind it is functional, organism-based. The settings on record: Human immunodeficiency virus 1, NL4-3, MT2, 144 h. The gist of the method:
(§1)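 Host cells were infected with NL4-3 or IIIB (MOI 0.08) or RF (MOI 0.025–0.819) and seeded at 2 × 10⁴/well onto half-log compound dilutions. After 6 days, XTT/PMS was added for 4 h and formazan was read at 450 nm. EC50 was the concentration giving 50% of the formazan of uninfected, compound-free cells.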

Data set [2] in a line: Therapeutic index, ratio of CC50 for human PM1 cells to EC50 for HIV1 NL4-3 infected in human PM1 cells. In kind it is cell-based. The settings on record: read-out: TI. An outline of the steps:
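PM1 cells infected at MOI 0.16 for 2 h, washed, then seeded at 1 × 10⁴ cells/well on half-log compound dilutions. After 5 days, supernatant p24 antigen was quantified by ELISA kit. EC50 is the concentration halving p24 versus infected untreated cells. CC50 was measured in PM1 cells by XTT formazan at 450 nm. TI is CC50 divided by EC50.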

The nature of data set [3]: Cytotoxicity against human CEM-SS cells after 6 days by XTT assay. It counts as cell-based. An outline of the steps: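 Uninfected cells were incubated with half-log compound dilutions for 6 days, then given XTT/PMS for 4 h and read at 450 nm. CC50 was the concentration reducing formazan to 50% of uninfected, compound-free cells. Values are means ± SD from 3–5 experiments or individual values.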
Background: Formazan colour is commonly taken as a measure of viable cells.

Data set [4] relates to Human immunodeficiency virus 1. In words: Antiviral activity against HIV1 RF infected in human MT2 cells assessed as protection against virus-induced cytopathogenicity after 6 days by XTT assay. It counts as functional, organism-based. The settings on record: Human immunodeficiency virus 1, RF, MT2, 144 h. The gist of the method:
as §1
Background: Protection from cytopathic effect is a common read-out in antiviral testing.

For data set [5], the system named is Human immunodeficiency virus 1. In words: Antiviral activity against HIV1 92HT599 infected in human MT2 cells assessed as inhibition of viral p24 antigen production after 5 days. The settings on record: Human immunodeficiency virus 1, 92HT599, MT2, 120 h. In kind it is functional, organism-based. An outline of the steps: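 PM1 cells (NL4-3, Ba-L) or MT-2 cells (92HT594, 92HT599) were infected at MOI 0.16 for 2 h and washed. They were plated at 1 × 10⁴ cells/well (2 × 10⁵/ml) onto half-log compound dilutions. Supernatant p24 was quantified by ELISA at day 5. EC50 was the concentration giving a 50% decrease versus infected, compound-free cells.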

Data set [6] concerns Human immunodeficiency virus 1. Briefly: Antiviral activity against wild type HIV1 infected in human HeLa cells assessed as decrease in viral infection after 72 hrs by beta-galactosidase reporter gene assay. In kind it is functional, organism-based. The settings on record: Human immunodeficiency virus 1, HeLa. The gist of the method: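 HeLa CD4 LTR/β-Gal cells (1 × 10⁴/well, DMEM + 10% FBS) were pretreated with half-log compound dilutions. They were then infected at MOI 0.03 with single-cycle NL4-3 ΔEnv reporter virus pseudotyped with envelope from HEK 293 cotransfection. EC50 was the concentration halving β-galactosidase activity versus infected untreated cells. Values are mean ± SD or representative of three experiments.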

Data set [7] deals with Human immunodeficiency virus 1. Briefly: Antiviral activity against HIV1 harboring capsid I201V mutant protein infected in human HeLa cells assessed as decrease in viral infection after 72 hrs by beta-galactosidase reporter gene assay. In kind it is functional, organism-based. The settings on record: Human immunodeficiency virus 1, HeLa.
Data set [8] concerns Human immunodeficiency virus 1. Briefly: Antiviral activity HIV1 ROJO infected in human PBMC after 7 days by scintillation counting. In kind it is functional, organism-based. The settings on record: Human immunodeficiency virus 1, ROJO, 168 h. The gist of the method: (§2)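 Fresh PBMCs from HIV/HBV-seronegative donors were PHA-stimulated (4 μg/ml, 48–72 h) and kept with IL-2 (20 U/ml), with at least two donors pooled. Cells were seeded at 5 × 10⁴/well and infected (final MOI ≅0.1) with nine compound concentrations in triplicate wells. After 7 days, reverse transcriptase activity was measured in cell-free supernatant.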

The subject of data set [9] is Human immunodeficiency virus 1. Briefly: Antiviral activity HIV1 91US005 infected in human PBMC after 7 days by scintillation counting. In kind it is functional, organism-based. The settings on record: Human immunodeficiency virus 1, 91US005, 168 h. The gist of the method:
as §2

The subject of data set [10] is Human immunodeficiency virus 1. In words: Antiviral activity HIV1 91US056 infected in human PBMC after 7 days by scintillation counting. The settings on record: Human immunodeficiency virus 1, 91US056, 168 h. It counts as functional, organism-based. An outline of the steps: as §2
For data set [11], the system named is Human immunodeficiency virus 1. In words: Antiviral activity HIV1 92BR004 infected in human PBMC after 7 days by scintillation counting. The settings on record: Human immunodeficiency virus 1, 92BR004, 168 h. In kind it is functional, organism-based. An outline of the steps:
(§3)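 PBMCs came from buffy coats pooled from 3–4 seronegative donors, were PHA-stimulated (1.5 μg/ml, 3 days) and frozen. Thawed cells were infected 1 h at 37°C with virus input set by TCID50, then pelleted and resuspended in IL-2 (10 ng/ml). They were plated at 4 × 10⁵ cells/ml onto compounds for 7 days at 37°C. Supernatant RT activity was measured by Quan-T-RT scintillation assay.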

Data set [12] concerns Human immunodeficiency virus 1. In words: Antiviral activity HIV1 92BR017 infected in human PBMC after 7 days by scintillation counting. It counts as functional, organism-based. The settings on record: Human immunodeficiency virus 1, 92BR017, 168 h. The gist of the method: as §3
In data set [13] the test system is Human immunodeficiency virus 1. Briefly: Antiviral activity HIV1 92TH014 infected in human PBMC after 7 days by scintillation counting. The settings on record: Human immunodeficiency virus 1, 92TH014, 168 h. In kind it is functional, organism-based. The gist of the method:
as §2

Data set [14] has as its system Human immunodeficiency virus 1. In words: Antiviral activity HIV1 92US660 infected in human PBMC after 7 days by scintillation counting. It counts as functional, organism-based. The settings on record: Human immunodeficiency virus 1, 92US660, 168 h. An outline of the steps: as §2
Data set [15] concerns Human immunodeficiency virus 1. In words: Antiviral activity HIV1 93BR023 infected in human PBMC after 7 days by scintillation counting. The settings on record: Human immunodeficiency virus 1, 93BR023, 168 h. In kind it is functional, organism-based. An outline of the steps:
as §2

Data set [16] deals with Human immunodeficiency virus 1. In words: Antiviral activity HIV1 CMU06 infected in human PBMC after 7 days by scintillation counting. In kind it is functional, organism-based. The settings on record: Human immunodeficiency virus 1, CMU06, 168 h. The gist of the method:
as §3

Data set [17] in a line: Therapeutic index, ratio of CC50 for human PBMC to EC50 for HIV1 ROJO infected in human PBMC. The settings on record: read-out: TI. The gist of the method: (§4)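 PHA-stimulated (4 μg/ml, 48 to 72 h) PBMCs pooled from at least two seronegative donors, kept with 20 U/ml IL-2, plated at 5 × 10⁴ cells/well. Infected with clinical isolate (final MOI ≅0.1) alongside nine compound concentrations in triplicate wells, 7 days. Supernatant reverse transcriptase activity measured. TI is mean PBMC CC50 divided by mean EC50.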

The nature of data set [18]: Therapeutic index, ratio of CC50 for human PBMC to EC50 for HIV1 WEJO infected in human PBMC. The settings on record: read-out: TI. The gist of the method:
as §4

Data set [19] in a line: Therapeutic index, ratio of CC50 for human PBMC to EC50 for HIV1 91US056 infected in human PBMC. The settings on record: read-out: TI. The gist of the method:
(§5)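 TI was the mean PBMC CC50 divided by the mean EC50 from the 7-day PBMC reverse transcriptase assay.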

Data set [20] is described as follows: Therapeutic index, ratio of CC50 for human PBMC to EC50 for HIV1 92BR004 infected in human PBMC. The settings on record: read-out: TI. The gist of the method:
as §5

A short description of data set [21]: Therapeutic index, ratio of CC50 for human PBMC to EC50 for HIV1 92US072 infected in human PBMC. The settings on record: read-out: TI. The gist of the method: as §4
Data set [22] is described as follows: Therapeutic index, ratio of CC50 for human PBMC to EC50 for HIV1 92US660 infected in human PBMC. The settings on record: read-out: TI. The gist of the method:
as §4

In data set [23] the test system is Human immunodeficiency virus 1. Briefly: Antiviral activity against HIV1 NL4-3 infected in HEK293 cells assessed as inhibition of viral p24 antigen production after 72 hrs.

Regarding `CC(C)(C)c1ccc(C(Cn2cccc(C(F)(F)F)c2=O)NC2Cc3ccccc3C2)cc1` (stereo not drawn), the EC50 in [1] was 360 nM; in [4], greater than 16000 nM; in [5], 210 nM; in data set [6], 206 nM; in [7], greater than 10000 nM; in data set [8], greater than 17000 nM. Further, the EC50 is greater than 17000 nM in data set [9]; greater than 17000 nM in [10]; 330 nM in data set [11]; 120 nM in [12]; greater than 17000 nM in data set [13]; 12000 nM in data set [14]. Further, the EC50 is greater than 17000 nM in data set [15] and 1200 nM in data set [16]. The selectivity ratio is 633 in data set [2]; less than 1 in [17]; 11 in data set [18]; less than 1 in data set [19]; 52 in [20]; 3400 in data set [21]. Further, in data set [22], the selectivity ratio was determined as 1. In data set [3], this compound gave a CC50 at 144 h of 20000 nM. The inhibition result in data set [23] was “inactive”.
